Rows were chosen to be rich in hits. Some 1.9% of all compounds tested hit in one or more screens of this group.
HIF activator: HIF pathway transcriptional activators, primary screen, cell-based, U2OS HRE-luciferase, luminescence. U2OS HRE-luciferase reporter; normalized: DMSO 0%, desferrioxamine 100%. activation, % at 7.5 µM (by protocol). 0.32% of 300,000 active. AID 1910, 2009;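 active = mean activation of at least 10% of the iron chelator positive control signal, with at least half of replicates also reaching 10%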
H9c2 TAG inh: inhibitors of triacylglycerol accumulation, primary screen, cell-based, uHTS, fluorescence, H9c2; H9c2 cells, Nile Red lipid (TAG) fluorescence; cells loaded with 200 µM oleic acid; inhibition, % at 12.5 µM; 0.66% of 230,000 active; AID 651582, 2012;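 active = pattern-corrected inhibition of lipid staining of at least 50% with the nuclear-stain viability signal not falling by more than 50%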
Rad51 HR inh: human RAD51 strand exchange inhibitors, primary screen, biochemical, fluorescence. 0.085% of 200,000 active. hRad51 DNA strand exchange, fluorescence dequenching. DNA repair protein RAD51 homolog 1 (Homo sapiens), Q06609. inhibition, % at 10 µM;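 active = inhibition above 40% at the single screening dose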
Target sequence (Q06609 whole entry, looked up): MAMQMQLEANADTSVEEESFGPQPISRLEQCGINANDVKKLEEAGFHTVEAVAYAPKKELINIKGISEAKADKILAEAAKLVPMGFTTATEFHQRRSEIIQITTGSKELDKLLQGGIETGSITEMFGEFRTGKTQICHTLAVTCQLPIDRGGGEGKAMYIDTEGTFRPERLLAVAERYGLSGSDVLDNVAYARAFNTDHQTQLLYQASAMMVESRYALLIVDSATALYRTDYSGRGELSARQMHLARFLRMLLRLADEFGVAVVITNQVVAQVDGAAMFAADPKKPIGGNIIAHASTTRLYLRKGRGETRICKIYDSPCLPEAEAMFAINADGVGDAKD
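material = hRad51 filaments on single-stranded DNA | timing = filaments 15 min 37 °C, then compound 30 min | signal = FRET fluorescence dequenching, excitation 485 nm, emission 520 nm | benchmarks = control wells and blank wells on each plate | evaluation = percent inhibition relative to plate controls and blanks | compound = 10 µM final, single point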
ABHD5-PLIN5 inh: ABHD5-PLIN5 interaction inhibitors, primary screen, cell lysate, split luciferase complementation, luminescence; Perilipin-5 (Homo sapiens) + 1-acylglycerol-3-phosphate O-acyltransferase ABHD5 (Homo …; Split G. princeps luciferase complementation, 4 h; inhibition, % at 4 µM; 0.78% of 360,000 active;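 active = inhibition above the mean inhibition across every tested compound plus 3 SD, cut at about 22% in these data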
GAA850 FXN act: FXN promoter activators, primary screen, cell-based, luciferase luminescence, HEK293 lucGAA850. HEK293 lucGAA850 FXN promoter luciferase reporter, 24 h; percent of 10 µM SAHA response. activation, % at 6 µM. 0.56% of 360,000 active. AID 540364, 2011;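 active = activation above the average of all compounds screened plus 3 SD, cutoff fixed separately per campaign, cut at about 7.5% in these data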
Hsp70 activator: Hsp70 transcriptional activators, primary screen, cell-based, HeLa, Hsp70 promoter luciferase, luminescence, 10 µM; activation, % at 10 µM; HeLa Hsp70 promoter luciferase reporter; scaled: vehicle 0, proteasome-inhibitor control 100%; 0.04% of 200,000 active; AID 1203, 2008;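 active = activation above the mean across all tested compounds plus 3 SD, cutoff set per campaign, cut at about 5.5% in these data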
A number is an active result; i = inactive; nt = no result given.

SMILES	HIF activator	H9c2 TAG inh	Rad51 HR inh	ABHD5-PLIN5 inh	GAA850 FXN act	Hsp70 activator
Cc1ccc(Cl)cc1N1CCN(CC(O)COCc2ccco2)CC1 (stereo unspecified)	194	nt	i	i	i	i
S=C1NC2=C(CCCC2=C2SCCS2)C(c2ccccc2)N1 (stereo unspecified)	69.3	nt	i	i	i	i
COc1ccc(NC(=O)CCC(=O)N(Cc2ccc(OC)c(OC)c2)c2nccs2)cc1	170	i	nt	nt	nt	i
Cc1cc(C)cc(N(C(=O)c2csnn2)C(C(=O)NC2CCCCC2)c2ccccn2)c1 (stereo unspecified)	i	nt	nt	i	i	nt
Clc1cccc(CSc2nnc(-c3ccccn3)n2Cc2ccco2)c1	i	i	i	22.5	i	i
CC(C)c1cc(-c2cc(C(=O)NCc3ccccc3)on2)nc(NC2CCCC2)n1	18.2	i	i	i	i	nt
C=C1C(=O)C=C2CN(C(=O)c3ccccc3)[C@@](Cc3ccc(F)cc3)(C(=O)OC)[C@@H]12	i	i	i	74.9	i	i
CC1(C)C2CCC1(CS(=O)(=O)NCc1ccc(Cl)cc1Cl)C(=O)C2 (stereo unspecified)	i	nt	nt	i	i	nt
C/C=C(\C)C(=O)Nc1cccc(C2=NOC3(C2)C[C@H](C(N)=O)N(C(=O)C(c2ccccc2)c2ccccc2)C3)c1 (stereo partly specified)	i	i	i	i	i	nt
Clc1ccc(OCCN2CCCCC2)cc1Cl	i	nt	nt	i	i	i
O=C(CN1C(=O)COc2ccc(Cl)cc21)Nc1ccc2c(c1)OCCO2	82.0	nt	i	i	i	i
COc1cc(C(=O)NC2CCN(C)CC2)ccc1Nc1ncc2c(n1)N(C1CCCCC1)CCC(=O)N2C	nt	96.0	nt	i	i	nt
CCC(=O)NC(c1cccs1)c1cc(Cl)c2cccnc2c1O (stereo unspecified)	31	i	nt	i	i	i
O=C(/C=C/c1cccc([N+](=O)[O-])c1)c1ccc2c(c1)OCCO2	i	i	nt	22.8	i	i
Cc1cccc2sc(N(CCCN(C)C)C(=O)c3ccco3)nc12	i	i	i	i	i	i
O=C(/C=C\Nc1ccccn1)c1ccc(Cl)cc1	nt	nt	i	i	i	i
COc1cccc(Nc2nnc(SCc3nc4ccccc4s3)s2)c1	i	nt	i	i	i	i
O=C(NCc1nc2ccccc2[nH]1)c1c(F)c(F)c(F)c(F)c1F	74.1	i	i	i	i	i
Cc1c(Cl)cccc1NC(=S)N/N=C/c1ccccc1Cl	40.7	nt	i	nt	nt	nt
COc1ccc(CCNC(=O)c2cc(C(C)C)on2)cc1OC	i	i	i	i	i	i
COc1cc(/C=C/C(=O)N2CCC=CC2=O)cc(OC)c1OC	nt	61.5	nt	i	i	nt
NC(=O)C1CCN(CC(=O)Nc2ccc3c(c2)OCCO3)CC1	nt	i	nt	i	i	nt
CC(C)(C)c1ccc(Cn2c(=N)n(CC(O)c3ccco3)c3ccccc32)cc1 (stereo unspecified)	i	107	i	i	i	i
C[C@@]12C(=O)N(Cc3ccc(F)cc3)CC(=O)N1[C@H]1c3cc(Cl)ccc3OC[C@@H]1[C@@H]2c1ccccc1	nt	nt	nt	i	i	nt
CCC(Sc1ccc(C(=O)O)cc1)C(=O)O (stereo unspecified)	i	i	i	i	i	i
SMILES	HIF activator	H9c2 TAG inh	Rad51 HR inh	ABHD5-PLIN5 inh	GAA850 FXN act	Hsp70 activator
CN(C)C(=O)/C(=C/c1cn(-c2ccccc2)nc1-c1cccc([N+](=O)[O-])c1)NC(=O)c1ccccc1	i	nt	i	i	i	i
Nc1c(C(=O)c2ccccc2)oc2ccc(Br)cc12	i	nt	i	i	i	i
O=[N+]([O-])c1ccc(OCCCCN2CCCCC2)cc1	189.0	i	i	i	i	i
Cc1n[nH]c(=S)c2nn(-c3ccccc3F)c(C)c12	i	nt	nt	i	i	i
Clc1ccc(-c2nnc(CNC3CC3)o2)cc1	i	nt	i	i	i	i
N=c1n(CCN2CCCCC2)c2ccccc2n1CC(=O)c1ccc(Cl)c(Cl)c1	i	i	i	22.0	i	nt
COc1cc(C(=O)NC2CCN(C)CC2)ccc1Nc1ncc2c(n1)N(Cc1ccccc1)CCC(=O)N2C	nt	87.4	nt	i	i	nt
CCC(=O)NC(c1cc(Cl)c2cccnc2c1O)C1CC1 (stereo unspecified)	nt	52	nt	i	i	nt
Cc1nnc(-c2ccccc2)c(=O)n1/N=C/c1c(O)ccc2ccccc12	68.8	i	i	i	i	i
COc1ccc(-c2oc3ccc(-c4cc(OC)c(OC)c(OC)c4)cc3c2C#Cc2ccccn2)cc1	nt	i	nt	i	i	nt
CC(NC(=O)c1ccco1)C(=O)OCc1cccc(C(F)(F)F)c1 (stereo unspecified)	nt	i	nt	i	i	nt
CCCCCC1C/C(=N\O)C=C(C)C1C(=O)OC (stereo unspecified)	i	i	nt	i	i	nt
COc1ccc(NS(=O)(=O)c2cccc(C(=O)N3CCCC(C)C3)c2)cc1 (stereo unspecified)	i	i	nt	i	i	nt
O=C1c2cccc(Sc3ccccc3)c2C(=O)c2c(Sc3ccccc3)cccc21	i	78.0	i	i	i	nt
C=CCNC(=O)/C(=C/c1cn(-c2ccccc2)nc1-c1cccc([N+](=O)[O-])c1)NC(=O)c1ccccc1	230	nt	i	i	i	i
COc1cccc(NC(=O)N2CCCC2)c1	i	i	43	i	i	i
CC(C)c1ccc2oc(=O)cc(CN3CCOCC3)c2c1	40	nt	nt	i	i	nt
N=c1c(C(=O)NCc2ccco2)cc2c(=O)n3ccccc3nc2n1C1CCCC1	i	nt	nt	23	i	nt
Cc1cc(N2CCN(C(C(=O)NC3CCCC3)c3ccc(-c4ccccc4)cc3)CC2)c2ccccc2n1 (stereo unspecified)	nt	nt	nt	i	nt	nt
COCC(C)NC(=O)CCS(=O)(=O)c1nc(-c2ccc(OC)cc2)cc(C(F)(F)F)n1 (stereo unspecified)	i	i	i	i	i	i
COc1cccc2sc(NNC(=O)C3COc4ccccc4O3)nc12 (stereo unspecified)	i	i	i	i	i	i
COC(=O)C1=C(C)N(Cc2ccccc2)C(=NCc2cc(OC)c(OC)c(OC)c2)N[C@H]1c1ccccc1	i	nt	nt	nt	nt	nt
C#CCOCCOCCOCCNc1nc(N2CCN(C(=O)CCCCCCCCCCNC(=O)Cn3cc(C[C@@H](C)O)nn3)CC2)nc(N2CCN(C(=O)CCCCCCCCCCNC(=O)[C@@H]([C@H](C)CC)n3cc(CCCCCN)nn3)CC2)n1	nt	i	nt	54.9	i	nt
CCOC(=O)C1CCCN(C(=O)Cn2sc3nc(C)cc(C)c3c2=O)C1 (stereo unspecified)	i	i	i	64.5	i	i
Cc1cccc(C)c1NC(=O)C1c2ccccc2OCC(=O)N1Cc1ccccc1 (stereo unspecified)	nt	nt	nt	i	nt	nt
CC(=O)c1ccc(N2CCN(S(=O)(=O)c3ccc4c(c3)NC(=O)CC(=O)N4)CC2)cc1	i	nt	nt	i	i	nt

Bioassay records from PubChem.
